# Measured values taken from ChEMBL document CHEMBL1806473, “Structure-based optimization of click-based histone deacetylase inhibitors” (Eur J Med Chem, 2011).
# Experiments:
# MDA-MB-435 [1] = assay: Antiproliferative activity against human MDA-MB-435 cells by SRB assay; format: functional
# How it was run: (§1)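 Tested in the NCI in vitro human tumor cell line screen, run by the National Cancer Institute. Each compound was given at five concentrations (100, 10, 1.0, 0.1 and 0.01 μM). GI50 is the drug concentration that reduces growth of treated cells to half that of control cells during drug incubation, judged from the SRB signal.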
# 786-0 [2] = assay: Antiproliferative activity against human 786-0 cells by SRB assay; format: functional; how it was run: as §1
# UACC-62 [3] = assay: Cytotoxicity against human UACC62 cells; format: cell-based
# How it was run: (§2)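 Screened by NCI in its in vitro disease-oriented human tumour cell line panel. Compounds tested at five concentrations (100, 10, 1.0, 0.1 and 0.01 μM). Growth read by sulforhodamine B (SRB) signal. GI50 is the concentration reducing growth of treated cells to half that of control cells during the drug incubation.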
# LOX IMVI [4] = assay: Antiproliferative activity against human LOXIMVI cells by SRB assay; format: functional; how it was run: as §1
# HCT-116 = assay: Antiproliferative activity against human HCT116 cells by SRB assay; format: functional; how it was run: as §1
# UACC-62 [5] = assay: Antiproliferative activity against human UACC62 cells by SRB assay; format: functional
# How it was run: (§3)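 Cell growth was tested in the NIH in vitro disease-oriented human tumor cell line screen, which NCI ran for these compounds. Compounds were tested at five concentrations (100, 10, 1.0, 0.1 and 0.01 μM), and growth was read by SRB signal. GI50 is the drug concentration that reduces growth of treated cells to half that of control cells during drug incubation.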
# UACC-257 [6] = assay: Cytotoxicity against human UACC257 cells; format: cell-based; how it was run: as §2
# MDA-MB-435 [7] = assay: Cytotoxicity against human MDA-MB-435 cells; format: cell-based
# SN12C = assay: Antiproliferative activity against human SN12C cells by SRB assay; format: functional; how it was run: as §1
# SK-OV-3 = assay: Cytotoxicity against human SKOV3 cells; format: cell-based
# SF-268 [8] = assay: Cytotoxicity against human SF268 cells; format: cell-based
# How it was run: (§4)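 Tested in the NCI in vitro disease-oriented human tumour cell line screen, with screening performed by NCI. Growth was read by SRB signal over the drug incubation period at five concentrations: 100, 10, 1.0, 0.1 and 0.01 μM. GI50 is the concentration that reduces growth of treated cells to half that of control cells.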
# NCI-H460 [9] = assay: Antiproliferative activity against human NCI-H460 cells by SRB assay; format: functional; how it was run: as §1
# SK-MEL-5 = assay: Antiproliferative activity against human SK-MEL-5 cells by SRB assay; format: functional; how it was run: as §1
# BT-549 [10] = assay: Cytotoxicity against human BT549 cells; format: cell-based
# K562 [11] = assay: Cytotoxicity against human K562 cells; format: cell-based
# RXF 393 = assay: Antiproliferative activity against human RXF393 cells by SRB assay; format: functional; how it was run: as §1
# OVCAR-8 [12] = assay: Antiproliferative activity against human OVCAR8 cells by SRB assay; format: functional; how it was run: as §1
# COLO 205 = assay: Cytotoxicity against human COLO205 cells; format: cell-based; how it was run: as §4
# NCI-H322M [13] = assay: Antiproliferative activity against human NCI-H322M cells by SRB assay; format: functional; how it was run: as §1
# NCI-H322M [14] = assay: Cytotoxicity against human NCI-H322M cells; format: cell-based
# A498 = assay: Antiproliferative activity against human A498 cells by SRB assay; format: functional; how it was run: as §1
# SNB-19 = assay: Antiproliferative activity against human SNB19 cells by SRB assay; format: functional; how it was run: as §1
# ACHN [15] = assay: Antiproliferative activity against human ACHN cells by SRB assay; format: functional; how it was run: as §1
# SF-268 [16] = assay: Antiproliferative activity against human SF268 cells by SRB assay; format: functional; how it was run: as §1
# SW-620 [17] = assay: Antiproliferative activity against human SW620 cells by SRB assay; format: functional; how it was run: as §3
# OVCAR-8 [18] = assay: Cytotoxicity against human OVCAR8 cells; format: cell-based
# MCF7 = assay: Antiproliferative activity against human MCF7 cells by SRB assay; format: functional; how it was run: as §1
# 786-0 [19] = assay: Cytotoxicity against human 786-0 cells; format: cell-based
# IGROV-1 [20] = assay: Cytotoxicity against human IGROV1 cells; format: cell-based
# HCT-15 = assay: Cytotoxicity against human HCT15 cells; format: cell-based; how it was run: as §4
# TK-10 = assay: Cytotoxicity against human TK10 cells; format: cell-based; how it was run: as §2
# SF-295 = assay: Cytotoxicity against human SF295 cells; format: cell-based; how it was run: as §4
# DU-145 [21] = assay: Antiproliferative activity against human DU145 cells by SRB assay; format: functional; how it was run: as §1
# K562 [22] = assay: Antiproliferative activity against human K562 cells by SRB assay; format: functional; how it was run: as §1
# BT-549 [23] = assay: Antiproliferative activity against human BT549 cells by SRB assay; format: functional; how it was run: as §1
# OVCAR-3 = assay: Antiproliferative activity against human OVCAR3 cells by SRB assay; format: functional; how it was run: as §1
# T47D = assay: Antiproliferative activity against human T47D cells by SRB assay; format: functional; how it was run: as §3
# CCRF-CEM = assay: Antiproliferative activity against human CCRF-CEM cells by SRB assay; format: functional; how it was run: as §1
# HOP-92 = assay: Antiproliferative activity against human HOP92 cells by SRB assay; format: functional; how it was run: as §1
# Malme-3M = assay: Antiproliferative activity against human MALME-3M cells by SRB assay; format: functional; how it was run: as §1
# NCI-H460 [24] = assay: Cytotoxicity against human NCI-H460 cells; format: cell-based
# UO-31 [25] = assay: Antiproliferative activity against human UO31 cells by SRB assay; format: functional; how it was run: as §3
# SR = assay: Cytotoxicity against human SR cells; format: cell-based; how it was run: as §2
# IGROV-1 [26] = assay: Antiproliferative activity against human IGROV1 cells by SRB assay; format: functional; how it was run: as §1
# HL-60(TB) = assay: Cytotoxicity against human HL-60(TB) cells; format: cell-based
# ACHN [27] = assay: Cytotoxicity against human ACHN cells; format: cell-based
# UO-31 [28] = assay: Cytotoxicity against human UO31 cells; format: cell-based; how it was run: as §2
# [29] = Cytotoxicity against human Hs 578T cells; format: cell-based
# A549 [30] = assay: Antiproliferative activity against human A549 cells by SRB assay; format: functional; how it was run: as §1
# DU-145 [31] = assay: Cytotoxicity against human DU145 cells; format: cell-based; how it was run: as §4
# SF-539 [32] = assay: Antiproliferative activity against human SF539 cells by SRB assay; format: functional; how it was run: as §1
# NCI-H23 = assay: Cytotoxicity against human NCI-H23 cells; format: cell-based
# A549 [33] = assay: Cytotoxicity against human A549 cells; format: cell-based; how it was run: as §4
# HT-29 = assay: Cytotoxicity against human HT-29 cells; format: cell-based; how it was run: as §4
# U-251 = assay: Antiproliferative activity against human U251 cells by SRB assay; format: functional; how it was run: as §3
# SF-539 [34] = assay: Cytotoxicity against human SF539 cells; format: cell-based; how it was run: as §4
# RPMI-8226 = assay: Cytotoxicity against human RPMI8226 cells; format: cell-based; how it was run: as §4
# SW-620 [35] = assay: Cytotoxicity against human SW620 cells; format: cell-based; how it was run: as §2
# OVCAR-4 = assay: Cytotoxicity against human OVCAR4 cells; format: cell-based
# UACC-257 [36] = assay: Antiproliferative activity against human UACC257 cells by SRB assay; format: functional; how it was run: as §3
# LOX IMVI [37] = assay: Cytotoxicity against human LOXIMVI cells; format: cell-based
# SNB-75 = assay: Antiproliferative activity against human SNB75 cells by SRB assay; format: functional; how it was run: as §3
compound,measurement,setting,value
CC(C)C(/C=C/c1ccccc1)n1cc(/C=C/C(=O)NO)nn1 (configuration not stated),GI50,MDA-MB-435 [1],719 nM
same,GI50,786-0 [2],1590 nM
same,LC50,UACC-62 [3],6610 nM
same,GI50,LOX IMVI [4],1180 nM
same,GI50,HCT-116,316 nM
same,GI50,UACC-62 [5],642 nM
same,LC50,UACC-257 [6],88300 nM
same,LC50,MDA-MB-435 [7],31600 nM
same,GI50,SN12C,1860 nM
same,LC50,SK-OV-3,27800 nM
same,LC50,SF-268 [8],29700 nM
same,GI50,NCI-H460 [9],761 nM
same,GI50,SK-MEL-5,730 nM
same,LC50,BT-549 [10],> 100000 nM
same,LC50,K562 [11],> 100000 nM
same,GI50,RXF 393,1190 nM
same,GI50,OVCAR-8 [12],816 nM
same,LC50,COLO 205,6100 nM
same,GI50,NCI-H322M [13],1360 nM
same,LC50,NCI-H322M [14],> 100000 nM
same,GI50,A498,1510 nM
same,GI50,SNB-19,2410 nM
same,GI50,ACHN [15],1210 nM
same,GI50,SF-268 [16],1870 nM
same,GI50,SW-620 [17],649 nM
same,LC50,OVCAR-8 [18],> 100000 nM
same,GI50,MCF7,1320 nM
same,LC50,786-0 [19],6740 nM
same,LC50,IGROV-1 [20],31600 nM
same,LC50,HCT-15,> 100000 nM
same,LC50,TK-10,> 100000 nM
same,LC50,SF-295,58300 nM
same,GI50,DU-145 [21],1090 nM
same,GI50,K562 [22],705 nM
same,GI50,BT-549 [23],3280 nM
same,GI50,OVCAR-3,1530 nM
same,GI50,T47D,1240 nM
same,GI50,CCRF-CEM,351 nM
same,GI50,HOP-92,1730 nM
same,GI50,Malme-3M,311 nM
same,LC50,NCI-H460 [24],42900 nM
same,GI50,UO-31 [25],1480 nM
same,LC50,SR,> 100000 nM
same,GI50,IGROV-1 [26],1080 nM
same,LC50,HL-60(TB),> 100000 nM
same,LC50,ACHN [27],71100 nM
same,LC50,UO-31 [28],40900 nM
same,LC50,[29],> 100000 nM
same,GI50,A549 [30],1330 nM
same,LC50,DU-145 [31],> 100000 nM
same,GI50,SF-539 [32],1190 nM
same,LC50,NCI-H23,12600 nM
same,LC50,A549 [33],88700 nM
same,LC50,HT-29,> 100000 nM
same,GI50,U-251,1130 nM
same,LC50,SF-539 [34],8210 nM
same,LC50,RPMI-8226,> 100000 nM
same,LC50,SW-620 [35],9220 nM
same,LC50,OVCAR-4,71400 nM
same,GI50,UACC-257 [36],3120 nM
same,LC50,LOX IMVI [37],5470 nM
same,GI50,SNB-75,1820 nM
